B1: NELF-E aptamer (parent)
chain: CCCAACGACUGCCGAGCGAGAUUACGCUUGAGCGCCCCACUGAGGAUGCCCACGGGCGAUUGGGGCACGG

The values that follow come from the RNAGym collection of RNA variant scans (doi:10.1038/nmeth.2970).

In the data set the parent is B1. Nature of the data set: HiTS-RAP. The settings on record: with NELF-E (Drosophila). In outline: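 Aptamer DNA templates bearing a T7 promoter and a ter site were sequenced on an Illumina GAIIx flowcell. T7 RNA polymerase then transcribed them in situ, and GST-Tus halted transcription over 30 minutes at 37°C. After a 30-minute room-temperature equilibration with NELF-E-mOrange at 0.064 to 1000 nM in HEPES binding buffer, clusters were imaged, using only the first binding curve. Intensities normalised to sequencing intensity were averaged per sequence and fitted with weighted Hill fits to give Kd, retaining only fits whose variance stayed under 1,000,000.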
In general, Kd refers to a measure of binding affinity in units of concentration. Take CCCAACGACGGCAGAGCGAGAUUACGCUUGAGCGCCCCACUGAGGAUGCCCACGGGCGAUUGGGGCACGG [U10G C13A]: the Kd came out at 5.77 nM.

In the case of CCCAACGACGGCUGAGCGAGAUUACGCUUGAGCGCCCCACUGAGGAUGCCCACGGGCGAUUGGGGCACGG [U10G C13U], the dissociation constant (Kd) worked out at 4.7 nM.

Take CCCAACGACGGCGGAGCGAGAUUACGCUUGAGCGCCCCACUGAGGAUGCCCACGGGCGAUUGGGGCACGG [U10G C13G]: the Kd turned out to be 4.78 nM.

In the case of CCCAACGACGGCCGAGCGAGAUUACGCUUGAGCGCCGCACUGAGGAUGCCCACGGGCGAUUGGGGCACGG [U10G C37G], the Kd was determined as 6.84 nM.

CCCAACGACGGCCGAGCGAGAUUACGCUUGAGCGCCACACUGAGGAUGCCCACGGGCGAUUGGGGCACGG [U10G C37A]: the Kd was found to be 14.8 nM.

As for CCCAACGACGGCCGAGCGAGAUUACGCUUGAGCGCCUCACUGAGGAUGCCCACGGGCGAUUGGGGCACGG [U10G C37U], the Kd was determined as 12.2 nM.

With CCCAACGACGGCCGAGCGAGAUUGCGCUUGAGCGCCCCACUGAGGAUGCCCACGGGCGAUUGGGGCACGG [U10G A24G], the dissociation constant Kd came out at 5.18 nM.

As to CCCAACGACGGCCGAGCGAGAUUUCGCUUGAGCGCCCCACUGAGGAUGCCCACGGGCGAUUGGGGCACGG [U10G A24U], the Kd came out at 6.04 nM.

As for CCCAACGACGGCCGAGCGAGAUUCCGCUUGAGCGCCCCACUGAGGAUGCCCACGGGCGAUUGGGGCACGG [U10G A24C], the Kd was found to be 4.94 nM.

As to CCCAACGACGGCCGAGCGAGAUUACGCUUGAGCGCCCCGCUGAGGAUGCCCACGGGCGAUUGGGGCACGG [U10G A39G], the Kd is 10.1 nM.

CCCAACGACGGCCGAGCGAGAUUACGCUUGAGCGCCCCCCUGAGGAUGCCCACGGGCGAUUGGGGCACGG [U10G A39C]: the Kd is 19.7 nM.

As to CCCAACGACGGCCGAGCGAGAUUACGCUUGAGCGCCCCUCUGAGGAUGCCCACGGGCGAUUGGGGCACGG [U10G A39U], the Kd worked out at 24.6 nM.

For the variant CCCAACGACGGCCGAGCGAGAUUACGCUUGAGCGCCCCACUGAGGAUGCCCACGGGCGAUUGGGGCCCGG [U10G A67C], the Kd came out at 5.03 nM.

In the case of CCCAACGACGGCCGAGCGAGAUUACGCUUGAGCGCCCCACUGAGGAUGCCCACGGGCGAUUGGGGCGCGG [U10G A67G], the Kd came out at 5.45 nM.

Turning to CCCAACGACGGCCGAGCGAGAUUACGCUUGAGCGCCCCACUGAGGAUGCCCACGGGCGAUUGGGGCUCGG [U10G A67U], the Kd stood at 6.91 nM.

With CCCAACGACCGCCGAGCGAGAUUACGCUCGAGCGCCCCACUGAGGAUGCCCACGGGCGAUUGGGGCACGG [U10C U29C], the Kd was determined as 7.71 nM.

Regarding CCCAACGACCGCCGAGCGAGAUUACGCUGGAGCGCCCCACUGAGGAUGCCCACGGGCGAUUGGGGCACGG [U10C U29G], the Kd came out at 6.02 nM.

Turning to CCCAACGACGGCCGAGCGAGAUUACGCUUGAGCGCCCCACUGAGGAUGACCACGGGCGAUUGGGGCACGG [U10G C49A], the Kd amounted to 20.2 nM.

CCCAACGACGGCCGAGCGAGAUUACGCUUGAGCGCCCCACUGAGGAUGGCCACGGGCGAUUGGGGCACGG [U10G C49G]: the Kd came to 7.15 nM.

As to CCCAACGACGGCCGAGCGAGAUUACGCUUGAGCGCCCCACUGAGGAUGUCCACGGGCGAUUGGGGCACGG [U10G C49U], the Kd came to 18.7 nM.

With CCCAACGACGGCCGAGCGAGAUUAAGCUUGAGCGCCCCACUGAGGAUGCCCACGGGCGAUUGGGGCACGG [U10G C25A], the Kd was determined as 4.07 nM.

For CCCAACGACGGCCGAGCGAGAUUAUGCUUGAGCGCCCCACUGAGGAUGCCCACGGGCGAUUGGGGCACGG [U10G C25U], the Kd came out at 5.86 nM.

Turning to CCCAACGACGGCCGAGCGAGAUUAGGCUUGAGCGCCCCACUGAGGAUGCCCACGGGCGAUUGGGGCACGG [U10G C25G], the Kd is 5.26 nM.

In the case of CCCAACGACGGCCGAGCGAGAUUACGCUUGAGAGCCCCACUGAGGAUGCCCACGGGCGAUUGGGGCACGG [U10G C33A], the Kd is 5.76 nM.

In the case of CCCAACGACGGCCGAGCGAGAUUACGCUUGAGGGCCCCACUGAGGAUGCCCACGGGCGAUUGGGGCACGG [U10G C33G], the Kd stood at 5.96 nM.

For the variant CCCAACGACGGCCGAGCGAGAUUACGCUUGAGUGCCCCACUGAGGAUGCCCACGGGCGAUUGGGGCACGG [U10G C33U], the Kd came to 5.07 nM.

On to CCCAACGACGGCCGAGCGAGAUUACGCUUGAGCGCCCCACUGAGGGUGCCCACGGGCGAUUGGGGCACGG [U10G A46G], for which the Kd turned out to be 38.8 nM.

Take CCCAACGACGGCCGAGCGAGAUUACGCUUGAGCGCCCCACUGAGGUUGCCCACGGGCGAUUGGGGCACGG [U10G A46U]: the Kd came out at 65.4 nM.

As for CCCAACGACGGGCGAGCGAGAUUACGCUUGAGCGCCCCACUGAGGAUGCCCACGGGCGAUUGGGGCACGG [U10G C12G], the equilibrium dissociation constant (Kd) was 5.4 nM.

Turning to CCCAACGACGGUCGAGCGAGAUUACGCUUGAGCGCCCCACUGAGGAUGCCCACGGGCGAUUGGGGCACGG [U10G C12U], the Kd worked out at 4.41 nM.

For the variant CCCAACGACGGACGAGCGAGAUUACGCUUGAGCGCCCCACUGAGGAUGCCCACGGGCGAUUGGGGCACGG [U10G C12A], the Kd came out at 5.88 nM.

For CCCAACGACGGCCGAGCGAGAUUACGCUUGAGCGCCCCACUGAGGAUGCCCACGGGCGGUUGGGGCACGG [U10G A59G], the Kd was 57.3 nM.

CCCAACGACGGCCGAGCGAGAUUACGCUUGAGCGCCCCACUGAGGAUGCCCACGGGCGUUUGGGGCACGG [U10G A59U]: the Kd was 71.4 nM.

As to CCCAACGACGGCCGAGCGAGAUUACGCUUGAGCGCCCCACUGGGGAUGCCCACGGGCGAUUGGGGCACGG [U10G A43G], the Kd was determined as 18.8 nM.

With CCCAACGACGGCCGAGCGAGAUUACGCUUGAGCGCCCCACUGCGGAUGCCCACGGGCGAUUGGGGCACGG [U10G A43C], the Kd is 75.8 nM.

Consider CCCAACGACGGCCGAGCGAGAUUACGCUUGAGCGCCCCACUGUGGAUGCCCACGGGCGAUUGGGGCACGG [U10G A43U], for which the Kd came out at 75.2 nM.

Regarding CCCAACGACGGCCGAGCGAGCUUACGCUUGAGCGCCCCACUGAGGAUGCCCACGGGCGAUUGGGGCACGG [U10G A21C], the Kd is 4.39 nM.

CCCAACGACGGCCGAGCGAGGUUACGCUUGAGCGCCCCACUGAGGAUGCCCACGGGCGAUUGGGGCACGG [U10G A21G]: the Kd turned out to be 5.45 nM.

In the case of CCCAACGACGGCCGAGCGAGUUUACGCUUGAGCGCCCCACUGAGGAUGCCCACGGGCGAUUGGGGCACGG [U10G A21U], the Kd was 5.53 nM.
